Assay results as given in PMC6583781 (Journal of medicinal chemistry, 2019).

Experiments:
Pa02c cells = assay: Cell cytotoxicity assay; assay type: cell-based; conditions: Homo sapiens, 48 h, read-out: PaO2c EC50
Summary of the method: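 Low-passage patient-derived pancreatic Pa02c cells, kept in DMEM with 10% FBS. Plated at 2000 cells/well in poly-D-lysine-treated plates and grown overnight at 37 °C, 5% CO2. Test compound in 5% FBS DMEM, 5-point 1:2 serial dilution from 100 µM, with DMSO vehicle and drug-background wells, for 48 h. Medium then refreshed and Alamar Blue added (10% final) for 4 h. Fluorescence read, background-subtracted, normalized to media alone.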

APE1 = APE1 (Homo sapiens, UniProt P27695); assay: APE1 endonuclease; assay type: biochemical
Sequence of APE1 (P27695 whole entry): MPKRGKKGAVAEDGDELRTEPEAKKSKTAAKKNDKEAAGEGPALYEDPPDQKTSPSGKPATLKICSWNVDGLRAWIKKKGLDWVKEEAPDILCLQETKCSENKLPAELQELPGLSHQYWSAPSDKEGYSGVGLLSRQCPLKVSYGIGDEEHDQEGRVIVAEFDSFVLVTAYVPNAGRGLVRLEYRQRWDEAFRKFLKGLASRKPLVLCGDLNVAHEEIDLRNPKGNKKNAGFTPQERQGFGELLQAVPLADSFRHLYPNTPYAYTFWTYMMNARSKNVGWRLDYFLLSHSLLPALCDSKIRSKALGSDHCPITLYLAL
Summary of the method: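 Purified full-length APE1 (0.25-1.25 nM) added to 50 nM duplex substrate (6-FAM strand with tetrahydrofuran AP-site mimic annealed to a quencher strand) in 50 mM Tris, 1 mM MgCl2, 50 mM NaCl, pH 7.5. Compounds in triplicate, 10-point 1:2 dilutions from 100 μM. Fluorescence read kinetically at five 1-min intervals immediately; reaction rate compared with DMSO vehicle.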

IC50 (APE1) [µM]	Compound	EC50 (Pa02c cells) [µM]
	Cc1ccc(S(=O)(=O)n2cccc2[C@@H]2NC(=O)[C@H](Cc3c[nH]c4ccccc34)NC(=O)C[C@@H](CCc3ccccc3)NC(=O)C/C=C/[C@@H]2C)cc1 [Compound 21, (3S,7R,13S,14R,E)-3-((1H-Indol-3-yl)methyl)-13-methyl-7-phenethyl-14-(1-tosyl-1H-pyrrol-2-yl)-1,4,8-triazacyclotetradec-11-ene-2,5,9-trione]	> 100
	Cc1ccc(S(=O)(=O)n2cccc2[C@@H]2NC(=O)[C@H](Cc3c[nH]c4ccccc34)NC(=O)C[C@H](CCc3ccccc3)NC(=O)C/C=C/[C@@H]2C)cc1 [Compound 20, (3S,7S,13S,14R,E)-3-((1H-Indol-3-yl)methyl)-13-methyl-7-phenethyl-14-(1-tosyl-1H-pyrrol-2-yl)-1,4,8-triazacyclotetradec-11-ene-2,5,9-trione]	> 100
16.9	Cc1ccc(S(=O)(=O)n2cccc2[C@@H]2NC(=O)[C@H](Cc3c[nH]c4ccccc34)NC(=O)CCNC(=O)C/C=C/[C@@H]2C)cc1 [Compound 19, (3S,13S,14R,E)-3-((1H-Indol-3-yl)methyl)-13-methyl-14-(1-tosyl-1H-pyrrol-2-yl)-1,4,8-triazacyclotetradec-11-ene-2,5,9-trione]	
